Four compounds from ChEMBL document CHEMBL4312005, “Optimization of pyrrolizine-based Schiff bases with 4-thiazolidinone motif: Design, synthesis and investigation of cytotoxicity and anti-inflammatory potency” (Eur J Med Chem, 2020) can be followed below.

Experiment [1] deals with AMP-activated protein kinase (AMPK) alpha-1/beta-1/gamma-1 (Homo sapiens) (UniProt P54619+Q9Y478+Q13131). As to the kind of experiment: Inhibition of recombinant human C-terminal His-tagged full length AMPK alpha1/beta1/gamma1 expressed in baculovirus infected Sf9 insect cells assessed as enzyme activity incubated for 15 mins by [gamma-33]ATP based scintillation counting method relative to control. Also on record: scale not given: the % may be the effect or the level left.

The test system of experiment [2] is MCF7. As to the kind of experiment: Cell cycle arrest in human MCF7 cells assessed as S phase accumulation at 5 uM incubated for 24 hrs by propidium iodide based flow cytometry (reference value: 17.3 to 28.5 %). The format is functional.
Experiment [3] concerns the target Vascular endothelial growth factor receptor 1 (Homo sapiens) (UniProt P17948). Nature of the experiment: Inhibition of recombinant human N-terminal GST-tagged FLT1 (784 to end residues) expressed in baculovirus infected Sf9 insect cells assessed as enzyme activity incubated for 15 mins by [gamma-33]ATP based scintillation counting method relative to control. Set-up: scale not given: the % may be the effect or the level left.

The target of experiment [4] is T1, Rhodopsin kinase GRK1 (Homo sapiens) (UniProt Q15835).
T1 sequence (whole entry): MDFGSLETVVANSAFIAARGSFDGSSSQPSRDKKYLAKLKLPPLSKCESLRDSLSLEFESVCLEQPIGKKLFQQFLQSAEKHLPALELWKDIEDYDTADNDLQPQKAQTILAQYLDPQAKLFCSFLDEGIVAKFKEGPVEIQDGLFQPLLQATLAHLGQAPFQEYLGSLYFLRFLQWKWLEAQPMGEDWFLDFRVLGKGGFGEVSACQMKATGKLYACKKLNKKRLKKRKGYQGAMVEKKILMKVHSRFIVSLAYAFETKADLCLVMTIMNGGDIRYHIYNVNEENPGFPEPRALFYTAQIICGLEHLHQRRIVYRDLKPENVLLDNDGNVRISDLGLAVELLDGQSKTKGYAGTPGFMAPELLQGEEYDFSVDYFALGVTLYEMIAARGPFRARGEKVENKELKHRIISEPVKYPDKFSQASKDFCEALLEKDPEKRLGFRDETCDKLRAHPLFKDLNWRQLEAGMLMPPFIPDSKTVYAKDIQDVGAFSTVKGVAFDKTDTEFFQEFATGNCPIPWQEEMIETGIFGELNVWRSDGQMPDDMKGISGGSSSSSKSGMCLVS
Nature of the experiment: Inhibition of GRK1 (unknown origin) assessed as enzyme activity incubated for 15 mins by [gamma-33]ATP based scintillation counting method relative to control. Set-up: scale not given: the % may be the effect or the level left.

Experiment [5] deals with MCF7. As to the kind of experiment: Cell cycle arrest in human MCF7 cells assessed as G1 accumulation at 1 uM incubated for 24 hrs by propidium iodide based flow cytometry (reference value: 49.6 to 55.1 %). It is filed as functional.
The test system of the next experiment is MRC5. As to the kind of experiment: Cytotoxicity against human MRC5 cells assessed as reduction in cell growth incubated for 72 hrs by MTT assay. The format is cell-based. To be noted: MRC5, 72 h. An outline of the steps: (§1)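 MTT assay on MCF-7, A2780, HT29 and normal MRC5 fibroblast lines (ATCC) grown in DMEM with 10% FBS. Cells exposed to compounds for 72 h, then reduced MTT read at 570 nm.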

In experiment [6] the target is Cyclin-dependent kinase 2 (Homo sapiens, UniProt P24941). As to the kind of experiment: Inhibition of CDK2 (unknown origin) incubated for 40 mins by ADP-glo assay.
The next experiment has as its system HT-29. As to the kind of experiment: Antiproliferative activity against human HT-29 cells assessed as reduction in cell growth incubated for 72 hrs by MTT assay. The format is functional, cell-based. To be noted: HT-29, 72 h. An outline of the steps:
as §1

Experiment [7] addresses T2, Aurora kinase A (Homo sapiens) (UniProt O14965).
T2 sequence (whole entry): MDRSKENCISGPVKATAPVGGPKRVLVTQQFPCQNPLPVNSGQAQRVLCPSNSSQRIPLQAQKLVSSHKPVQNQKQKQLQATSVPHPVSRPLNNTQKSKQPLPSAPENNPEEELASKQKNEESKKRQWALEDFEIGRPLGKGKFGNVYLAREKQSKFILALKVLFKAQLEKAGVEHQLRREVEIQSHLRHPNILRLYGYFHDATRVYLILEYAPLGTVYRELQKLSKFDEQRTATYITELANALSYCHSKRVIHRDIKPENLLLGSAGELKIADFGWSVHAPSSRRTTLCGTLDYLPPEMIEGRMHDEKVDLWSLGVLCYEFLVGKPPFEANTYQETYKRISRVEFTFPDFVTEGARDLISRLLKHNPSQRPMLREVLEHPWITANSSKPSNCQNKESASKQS
Nature of the experiment: Inhibition of recombinant human N-terminal GST-tagged full length Aurora A expressed in baculovirus infected Sf9 insect cells assessed as enzyme activity incubated for 15 mins by [gamma-33]ATP based scintillation counting method relative to control. Also on record: scale not given: the % may be the effect or the level left.

The target of experiment [8] is Prostaglandin G/H synthase 1 (Homo sapiens, UniProt P23219). As to the kind of experiment: Inhibition of human COX1 using arachidonic acid as substrate incubated for 2 mins by ELISA method.
Experiment [9] concerns MCF7. Nature of the experiment: Induction of apoptosis in human MCF7 cells assessed as early apoptotic cells at 10 uM incubated for 24 hrs by annexin V FITC and propidium iodide staining based flow cytometry (reference value: 0 to 9 %). It is filed as functional.
The target in experiment [10] is Casein kinase I isoform alpha (Homo sapiens) (UniProt P48729). Nature of the experiment: Inhibition of CK1alpha1 (unknown origin) assessed as enzyme activity incubated for 15 mins by [gamma-33]ATP based scintillation counting method relative to control. Also on record: scale not given: the % may be the effect or the level left.
For experiment [11], the target named is Tyrosine-protein kinase Blk (Homo sapiens) (UniProt P51451). As to the kind of experiment: Inhibition of recombinant human N-terminal GST-tagged full length BLK expressed in baculovirus infected Sf9 insect cells assessed as enzyme activity incubated for 15 mins by [gamma-33]ATP based scintillation counting method relative to control. Set-up: scale not given: the % may be the effect or the level left.

The target in experiment [12] is Glycogen synthase kinase-3 alpha (Homo sapiens) (UniProt P49840). As to the kind of experiment: Inhibition of recombinant human N-terminal GST-tagged full length GSK3alpha expressed in baculovirus infected Sf9 insect cells assessed as enzyme activity incubated for 15 mins by [gamma-33]ATP based scintillation counting method relative to control. Set-up: scale not given: the % may be the effect or the level left.

For experiment [13], the target named is T3, Dual specificity tyrosine-phosphorylation-regulated kinase 3 (Homo sapiens) (UniProt O43781).
T3 sequence (whole entry): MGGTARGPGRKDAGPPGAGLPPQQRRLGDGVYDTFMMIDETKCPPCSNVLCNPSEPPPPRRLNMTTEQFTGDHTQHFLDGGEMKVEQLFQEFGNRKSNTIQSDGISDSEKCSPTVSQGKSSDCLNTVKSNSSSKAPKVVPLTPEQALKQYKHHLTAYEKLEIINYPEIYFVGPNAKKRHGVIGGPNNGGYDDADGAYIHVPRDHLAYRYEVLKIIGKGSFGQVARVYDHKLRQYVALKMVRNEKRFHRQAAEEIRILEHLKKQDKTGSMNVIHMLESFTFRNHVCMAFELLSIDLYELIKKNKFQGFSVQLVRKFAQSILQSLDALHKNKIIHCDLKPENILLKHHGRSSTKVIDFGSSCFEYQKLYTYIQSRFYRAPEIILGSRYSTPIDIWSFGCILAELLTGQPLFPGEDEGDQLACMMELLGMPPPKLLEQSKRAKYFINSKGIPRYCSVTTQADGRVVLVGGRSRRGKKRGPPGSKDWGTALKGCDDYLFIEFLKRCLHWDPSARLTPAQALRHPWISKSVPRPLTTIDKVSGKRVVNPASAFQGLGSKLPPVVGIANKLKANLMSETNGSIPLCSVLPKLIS
As to the kind of experiment: Inhibition of DYRK3 (unknown origin) assessed as enzyme activity incubated for 15 mins by [gamma-33]ATP based scintillation counting method relative to control. Also on record: scale not given: the % may be the effect or the level left.

Chain of Vascular endothelial growth factor receptor 1 (Homo sapiens) (P17948 whole entry): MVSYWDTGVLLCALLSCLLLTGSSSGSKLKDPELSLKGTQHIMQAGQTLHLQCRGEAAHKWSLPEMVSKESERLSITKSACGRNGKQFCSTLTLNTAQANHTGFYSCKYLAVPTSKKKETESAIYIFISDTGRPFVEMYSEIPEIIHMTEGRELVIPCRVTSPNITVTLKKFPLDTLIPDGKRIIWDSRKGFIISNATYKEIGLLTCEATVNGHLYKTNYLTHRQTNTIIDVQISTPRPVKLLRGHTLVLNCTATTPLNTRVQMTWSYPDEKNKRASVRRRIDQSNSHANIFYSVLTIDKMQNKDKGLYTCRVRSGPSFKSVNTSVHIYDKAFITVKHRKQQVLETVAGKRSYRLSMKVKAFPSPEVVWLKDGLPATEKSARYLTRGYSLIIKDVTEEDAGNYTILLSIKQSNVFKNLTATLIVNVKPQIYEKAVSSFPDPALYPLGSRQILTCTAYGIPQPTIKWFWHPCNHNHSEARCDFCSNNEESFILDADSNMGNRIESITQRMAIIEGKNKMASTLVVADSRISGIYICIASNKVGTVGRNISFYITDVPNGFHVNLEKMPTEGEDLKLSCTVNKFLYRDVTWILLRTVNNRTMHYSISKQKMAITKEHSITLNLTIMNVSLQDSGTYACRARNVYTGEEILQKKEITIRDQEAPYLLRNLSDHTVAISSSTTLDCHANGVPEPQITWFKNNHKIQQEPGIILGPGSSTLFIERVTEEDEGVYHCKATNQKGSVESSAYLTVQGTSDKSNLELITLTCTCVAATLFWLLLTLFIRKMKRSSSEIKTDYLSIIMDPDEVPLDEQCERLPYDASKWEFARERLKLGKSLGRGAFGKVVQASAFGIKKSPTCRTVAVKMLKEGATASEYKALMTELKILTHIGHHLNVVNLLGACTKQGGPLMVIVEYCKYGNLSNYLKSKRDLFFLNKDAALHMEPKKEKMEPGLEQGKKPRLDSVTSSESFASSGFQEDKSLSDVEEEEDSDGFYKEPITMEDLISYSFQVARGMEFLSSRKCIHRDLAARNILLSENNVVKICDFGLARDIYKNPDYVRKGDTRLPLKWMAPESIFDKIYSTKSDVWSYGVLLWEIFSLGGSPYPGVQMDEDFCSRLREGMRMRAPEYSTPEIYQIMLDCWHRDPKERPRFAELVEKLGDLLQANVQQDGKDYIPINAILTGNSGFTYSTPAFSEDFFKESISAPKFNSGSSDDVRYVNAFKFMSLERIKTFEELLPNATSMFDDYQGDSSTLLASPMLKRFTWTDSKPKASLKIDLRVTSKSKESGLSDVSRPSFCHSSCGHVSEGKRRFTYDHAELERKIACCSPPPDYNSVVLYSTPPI
Chain of Glycogen synthase kinase-3 alpha (Homo sapiens) (P49840 2-483 limits assumed): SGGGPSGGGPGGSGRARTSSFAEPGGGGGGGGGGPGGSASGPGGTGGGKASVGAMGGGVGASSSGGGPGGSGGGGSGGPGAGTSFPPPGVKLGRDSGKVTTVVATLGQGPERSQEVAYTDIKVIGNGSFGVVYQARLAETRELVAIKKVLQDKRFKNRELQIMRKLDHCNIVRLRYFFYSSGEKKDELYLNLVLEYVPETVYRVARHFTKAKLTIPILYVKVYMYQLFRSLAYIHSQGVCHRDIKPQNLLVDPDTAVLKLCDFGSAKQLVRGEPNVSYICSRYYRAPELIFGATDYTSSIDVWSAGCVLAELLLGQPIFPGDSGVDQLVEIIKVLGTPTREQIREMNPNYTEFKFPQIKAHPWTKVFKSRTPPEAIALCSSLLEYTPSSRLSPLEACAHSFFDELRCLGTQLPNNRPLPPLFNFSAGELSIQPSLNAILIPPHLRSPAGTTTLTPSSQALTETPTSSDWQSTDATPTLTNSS
Chain of Tyrosine-protein kinase Blk (Homo sapiens) (P51451 2-505 limits assumed): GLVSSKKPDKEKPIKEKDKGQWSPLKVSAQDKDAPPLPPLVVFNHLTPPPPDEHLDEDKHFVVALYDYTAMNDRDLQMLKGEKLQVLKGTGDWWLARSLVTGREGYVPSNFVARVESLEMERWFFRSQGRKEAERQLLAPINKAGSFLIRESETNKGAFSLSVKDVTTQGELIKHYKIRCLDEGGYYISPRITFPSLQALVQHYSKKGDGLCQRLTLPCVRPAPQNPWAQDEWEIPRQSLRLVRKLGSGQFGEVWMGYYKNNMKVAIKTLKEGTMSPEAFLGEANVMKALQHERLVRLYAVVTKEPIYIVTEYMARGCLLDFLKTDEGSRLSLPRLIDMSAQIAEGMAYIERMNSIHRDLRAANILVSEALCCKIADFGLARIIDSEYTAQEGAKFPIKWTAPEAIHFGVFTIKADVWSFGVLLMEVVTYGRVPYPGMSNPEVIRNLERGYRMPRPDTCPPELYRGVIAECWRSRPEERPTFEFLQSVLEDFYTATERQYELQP
Chain of Casein kinase I isoform alpha (Homo sapiens) (P48729 2-337 limits assumed): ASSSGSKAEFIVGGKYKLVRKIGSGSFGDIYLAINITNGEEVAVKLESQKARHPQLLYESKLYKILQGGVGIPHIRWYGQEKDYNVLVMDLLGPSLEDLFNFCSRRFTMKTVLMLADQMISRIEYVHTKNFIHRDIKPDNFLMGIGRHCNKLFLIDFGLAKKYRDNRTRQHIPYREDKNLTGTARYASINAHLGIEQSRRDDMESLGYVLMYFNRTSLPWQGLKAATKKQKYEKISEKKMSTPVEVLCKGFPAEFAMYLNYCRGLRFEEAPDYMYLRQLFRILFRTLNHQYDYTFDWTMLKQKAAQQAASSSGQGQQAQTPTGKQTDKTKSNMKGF
Chain of AMP-activated protein kinase (AMPK) alpha-1/beta-1/gamma-1 (Homo sapiens) (P54619 whole entry): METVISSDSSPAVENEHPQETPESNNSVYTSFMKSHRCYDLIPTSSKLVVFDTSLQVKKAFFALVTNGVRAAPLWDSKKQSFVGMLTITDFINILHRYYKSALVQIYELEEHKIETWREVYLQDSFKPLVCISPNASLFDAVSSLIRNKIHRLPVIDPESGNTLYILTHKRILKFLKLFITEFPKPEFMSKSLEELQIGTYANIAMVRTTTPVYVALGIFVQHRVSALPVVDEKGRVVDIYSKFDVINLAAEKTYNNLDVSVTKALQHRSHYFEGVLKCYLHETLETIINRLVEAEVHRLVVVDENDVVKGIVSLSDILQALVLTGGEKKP
Chain of AMP-activated protein kinase (AMPK) alpha-1/beta-1/gamma-1 (Homo sapiens) (Q13131 whole entry partner): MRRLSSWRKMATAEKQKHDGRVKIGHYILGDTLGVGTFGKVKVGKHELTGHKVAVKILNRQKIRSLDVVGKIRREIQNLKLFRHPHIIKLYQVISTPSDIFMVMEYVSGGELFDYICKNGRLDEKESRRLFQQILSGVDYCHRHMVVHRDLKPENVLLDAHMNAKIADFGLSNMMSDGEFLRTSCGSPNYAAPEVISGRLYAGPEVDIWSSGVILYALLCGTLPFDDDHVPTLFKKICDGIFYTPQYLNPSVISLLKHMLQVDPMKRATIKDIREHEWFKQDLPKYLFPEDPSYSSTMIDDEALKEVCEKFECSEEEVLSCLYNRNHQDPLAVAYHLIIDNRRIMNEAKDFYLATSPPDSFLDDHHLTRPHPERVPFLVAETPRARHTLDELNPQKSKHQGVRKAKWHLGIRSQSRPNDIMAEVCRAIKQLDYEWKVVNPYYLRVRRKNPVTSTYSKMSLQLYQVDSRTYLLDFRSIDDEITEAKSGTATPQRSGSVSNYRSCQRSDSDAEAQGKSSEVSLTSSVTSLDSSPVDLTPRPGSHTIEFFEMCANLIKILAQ
Chain of AMP-activated protein kinase (AMPK) alpha-1/beta-1/gamma-1 (Homo sapiens) (Q9Y478 2-270 partner limits assumed): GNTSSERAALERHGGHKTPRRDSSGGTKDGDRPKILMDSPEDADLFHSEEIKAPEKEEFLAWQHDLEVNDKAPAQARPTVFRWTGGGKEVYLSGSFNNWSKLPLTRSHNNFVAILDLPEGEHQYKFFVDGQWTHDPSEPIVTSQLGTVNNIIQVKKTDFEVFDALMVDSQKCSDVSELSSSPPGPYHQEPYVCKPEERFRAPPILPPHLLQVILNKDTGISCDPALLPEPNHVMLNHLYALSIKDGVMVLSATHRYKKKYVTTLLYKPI
Chain of Prostaglandin G/H synthase 1 (P23219 whole entry): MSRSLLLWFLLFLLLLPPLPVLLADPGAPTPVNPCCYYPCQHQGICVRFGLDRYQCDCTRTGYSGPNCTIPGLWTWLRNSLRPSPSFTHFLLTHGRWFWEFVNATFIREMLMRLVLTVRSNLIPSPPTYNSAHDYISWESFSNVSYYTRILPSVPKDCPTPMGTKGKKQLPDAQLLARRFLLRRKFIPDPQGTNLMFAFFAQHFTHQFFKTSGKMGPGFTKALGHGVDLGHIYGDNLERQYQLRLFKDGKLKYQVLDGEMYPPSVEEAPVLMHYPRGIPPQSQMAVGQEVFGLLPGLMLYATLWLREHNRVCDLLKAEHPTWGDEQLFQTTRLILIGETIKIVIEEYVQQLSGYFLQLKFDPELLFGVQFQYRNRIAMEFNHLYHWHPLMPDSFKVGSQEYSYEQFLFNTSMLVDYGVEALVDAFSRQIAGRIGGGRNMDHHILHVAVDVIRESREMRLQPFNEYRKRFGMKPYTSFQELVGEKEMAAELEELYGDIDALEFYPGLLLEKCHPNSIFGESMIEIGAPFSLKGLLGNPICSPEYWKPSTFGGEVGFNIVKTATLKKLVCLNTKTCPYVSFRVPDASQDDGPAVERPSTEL

`CC(C)C/C=N/c1c(C#N)c2n(c1C(=O)Nc1ccc(Br)cc1)CCC2`: the Activity was found to be 12% in experiment [1]; 55.1% in the experiment on MCF7 [2]; 1% in [3]; 1% in experiment [4]; 30.8% in the experiment with MCF7 [5]; 1% in experiment [7]. Moreover, the Activity with MCF7 [9] was 15.6%; in experiment [10], 6%; in experiment [11], 7%; in experiment [12] it was -3%; in [13], -25%. In addition, the IC50 was 25800 nM with MRC5, 1270 nM in experiment [6], 670 nM in the experiment with HT-29 and more than 100000 nM in [8].
Regarding `Cc1ccc(NC(=O)c2ccc(CN3CCN(C)CC3)cc2)cc1Nc1nccc(-c2cccnc2)n1`, the Activity in experiment [1] was 18%; in [3], -10%; in experiment [4] it was 2%; in experiment [7], -38%; in experiment [10] it was 0%; in experiment [11] it was -3%. In addition, the Activity is -1% in experiment [12] and -10% in experiment [13].
Consider `CC/C=N/c1c(C#N)c2n(c1C(=O)Nc1ccccc1)CCC2`, for which the Activity in experiment [1] is -4%; in experiment [3] it was 18%; in experiment [4], -10%; in experiment [7] it was -8%; in experiment [10] it was -23%; in experiment [11], -32%. In addition, the Activity in experiment [12] is -24%; in experiment [13], 33%. Moreover, the IC50 with MRC5 is 3170 nM; in experiment [6] it was 580 nM; in the experiment on HT-29, 200 nM; in [8], more than 100000 nM.
Turning to `CCC1SCC(=O)N1c1c(C#N)c2n(c1C(=O)Nc1ccccc1)CCC2` (stereo not given), the Activity in experiment [1] was 2%; in the experiment on MCF7 [2] it was 17.8%; in [3], 32%; in [4] it was -9%; in the experiment on MCF7 [5] it was 56.4%; in experiment [7], -11%. Moreover, the Activity in the experiment on MCF7 [9] is 19.5%; in [10], -16%; in [11], 26%; in [12], -12%; in [13] it was 38%. The IC50 in the experiment with MRC5 is 630 nM; in experiment [6] it was 630 nM; in the experiment on HT-29, 600 nM; in [8] it was 43700 nM.
